Experimental data reported in ChEMBL document CHEMBL3272198, “Preparation and in vitro antifungal activities of some quinolizidine derived hemiaminals and beta-tert-amino sulfides” (1976).

Columns and labels:
Assay type in all cases: functional
Blastomyces dermatitidis [1] = experiment: Antifungal activity against Blastomyces dermatitidis Gilchrist & Stokes isolate 1107 at 10 ug/ml after 2 weeks (reference value: 35 mm); conditions: Gilchrist & Stokes isolate 1107, 336 h, read-out: DIZ
Outline: (§1)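 Mycelial phase grown on Sabouraud dextrose agar at 25°C. Agar pH was set to 6 before the test solution was added and was 5.0-5.5 after. Test solutions contained HOAc and Me2SO, and solvent and blank controls were included. Each quadrant was center-inoculated with a 2 × 2 mm piece of a 2-week-old mycelial culture. Colony diameter was measured weekly for 3 weeks and reported as total increments (mm). Duplicates were run.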

Blastomyces dermatitidis [2] = experiment: Antifungal activity against Blastomyces dermatitidis Gilchrist & Stokes isolate 1107 at 80 ug/ml after 3 weeks (reference value: 40 mm); conditions: Gilchrist & Stokes isolate 1107, 504 h, read-out: DIZ; outline: as §1
Blastomyces dermatitidis [3] = experiment: Antifungal activity against Blastomyces dermatitidis Gilchrist & Stokes isolate 1107 at 60 ug/ml after 3 weeks (reference value: 40 mm); conditions: Gilchrist & Stokes isolate 1107, 504 h, read-out: DIZ; outline: as §1
Blastomyces dermatitidis [4] = experiment: Antifungal activity against Blastomyces dermatitidis Gilchrist & Stokes isolate 1107 at 20 ug/ml after 3 weeks (reference value: 40 mm); conditions: Gilchrist & Stokes isolate 1107, 504 h, read-out: DIZ
Histoplasma capsulatum [5] = experiment: Antifungal activity against Histoplasma capsulatum Darling isolate 1106 at 10 ug/ml after 1 week (reference value: 14 mm); conditions: Darling isolate 1106, 168 h, read-out: DIZ
Histoplasma capsulatum [6] = experiment: Antifungal activity against Histoplasma capsulatum Darling isolate 1106 at 60 ug/ml after 2 weeks (reference value: 25 mm); conditions: Darling isolate 1106, 336 h, read-out: DIZ
Histoplasma capsulatum [7] = experiment: Antifungal activity against Histoplasma capsulatum Darling isolate 1106 at 40 ug/ml after 2 weeks (reference value: 25 mm); conditions: Darling isolate 1106, 336 h, read-out: DIZ
Histoplasma capsulatum [8] = experiment: Antifungal activity against Histoplasma capsulatum Darling isolate 1106 at 20 ug/ml after 2 weeks (reference value: 25 mm); conditions: Darling isolate 1106, 336 h, read-out: DIZ
Histoplasma capsulatum [9] = experiment: Antifungal activity against Histoplasma capsulatum Darling isolate 1106 at 100 ug/ml after 3 weeks (reference value: 31 mm); conditions: Darling isolate 1106, 504 h, read-out: DIZ
Histoplasma capsulatum [10] = experiment: Antifungal activity against Histoplasma capsulatum Darling isolate 1106 at 40 ug/ml after 3 weeks (reference value: 31 mm); conditions: Darling isolate 1106, 504 h, read-out: DIZ
Histoplasma capsulatum [11] = experiment: Antifungal activity against Histoplasma capsulatum Darling isolate 1106 at 20 ug/ml after 3 weeks (reference value: 31 mm); conditions: Darling isolate 1106, 504 h, read-out: DIZ
Blastomyces dermatitidis [12] = experiment: Antifungal activity against Blastomyces dermatitidis Gilchrist & Stokes isolate 1099 at 20 ug/ml after 1 week (reference value: 14 mm); conditions: Gilchrist & Stokes isolate 1099, 168 h, read-out: DIZ; outline: as §1
Blastomyces dermatitidis [13] = experiment: Antifungal activity against Blastomyces dermatitidis Gilchrist & Stokes isolate 1099 at 10 ug/ml after 1 week (reference value: 14 mm); conditions: Gilchrist & Stokes isolate 1099, 168 h, read-out: DIZ; outline: as §1
Blastomyces dermatitidis [14] = experiment: Antifungal activity against Blastomyces dermatitidis Gilchrist & Stokes isolate 1099 at 100 ug/ml after 2 weeks (reference value: 27 mm); conditions: Gilchrist & Stokes isolate 1099, 336 h, read-out: DIZ
Blastomyces dermatitidis [15] = experiment: Antifungal activity against Blastomyces dermatitidis Gilchrist & Stokes isolate 1099 at 60 ug/ml after 2 weeks (reference value: 27 mm); conditions: Gilchrist & Stokes isolate 1099, 336 h, read-out: DIZ; outline: as §1
Blastomyces dermatitidis [16] = experiment: Antifungal activity against Blastomyces dermatitidis Gilchrist & Stokes isolate 1099 at 20 ug/ml after 2 weeks (reference value: 27 mm); conditions: Gilchrist & Stokes isolate 1099, 336 h, read-out: DIZ
Blastomyces dermatitidis [17] = experiment: Antifungal activity against Blastomyces dermatitidis Gilchrist & Stokes isolate 1099 at 10 ug/ml after 2 weeks (reference value: 27 mm); conditions: Gilchrist & Stokes isolate 1099, 336 h, read-out: DIZ; outline: as §1
Blastomyces dermatitidis [18] = experiment: Antifungal activity against Blastomyces dermatitidis Gilchrist & Stokes isolate 1099 at 20 ug/ml after 3 weeks (reference value: 34 mm); conditions: Gilchrist & Stokes isolate 1099, 504 h, read-out: DIZ
Blastomyces dermatitidis [19] = experiment: Antifungal activity against Blastomyces dermatitidis Gilchrist & Stokes isolate 1107 at 100 ug/ml after 1 week (reference value: 20 mm); conditions: Gilchrist & Stokes isolate 1107, 168 h, read-out: DIZ
Blastomyces dermatitidis [20] = experiment: Antifungal activity against Blastomyces dermatitidis Gilchrist & Stokes isolate 1107 at 60 ug/ml after 1 week (reference value: 20 mm); conditions: Gilchrist & Stokes isolate 1107, 168 h, read-out: DIZ
Blastomyces dermatitidis [21] = experiment: Antifungal activity against Blastomyces dermatitidis Gilchrist & Stokes isolate 1107 at 40 ug/ml after 1 week (reference value: 20 mm); conditions: Gilchrist & Stokes isolate 1107, 168 h, read-out: DIZ
Blastomyces dermatitidis [22] = experiment: Antifungal activity against Blastomyces dermatitidis Gilchrist & Stokes isolate 1107 at 20 ug/ml after 1 week (reference value: 20 mm); conditions: Gilchrist & Stokes isolate 1107, 168 h, read-out: DIZ; outline: as §1
Blastomyces dermatitidis [23] = experiment: Antifungal activity against Blastomyces dermatitidis Gilchrist & Stokes isolate 1107 at 100 ug/ml after 2 weeks (reference value: 35 mm); conditions: Gilchrist & Stokes isolate 1107, 336 h, read-out: DIZ; outline: as §1
Blastomyces dermatitidis [24] = experiment: Antifungal activity against Blastomyces dermatitidis Gilchrist & Stokes isolate 1107 at 80 ug/ml after 2 weeks (reference value: 35 mm); conditions: Gilchrist & Stokes isolate 1107, 336 h, read-out: DIZ; outline: as §1
Blastomyces dermatitidis [25] = experiment: Antifungal activity against Blastomyces dermatitidis Gilchrist & Stokes isolate 1107 at 60 ug/ml after 2 weeks (reference value: 35 mm); conditions: Gilchrist & Stokes isolate 1107, 336 h, read-out: DIZ; outline: as §1
Blastomyces dermatitidis [26] = experiment: Antifungal activity against Blastomyces dermatitidis Gilchrist & Stokes isolate 1107 at 40 ug/ml after 2 weeks (reference value: 35 mm); conditions: Gilchrist & Stokes isolate 1107, 336 h, read-out: DIZ; outline: as §1
Blastomyces dermatitidis [27] = experiment: Antifungal activity against Blastomyces dermatitidis Gilchrist & Stokes isolate 1107 at 20 ug/ml after 2 weeks (reference value: 35 mm); conditions: Gilchrist & Stokes isolate 1107, 336 h, read-out: DIZ
Histoplasma capsulatum [28] = experiment: Antifungal activity against Histoplasma capsulatum Darling isolate 1098 at 80 ug/ml after 1 week (reference value: 12 mm); conditions: Darling isolate 1098, 168 h, read-out: DIZ
Histoplasma capsulatum [29] = experiment: Antifungal activity against Histoplasma capsulatum Darling isolate 1098 at 40 ug/ml after 1 week (reference value: 12 mm); conditions: Darling isolate 1098, 168 h, read-out: DIZ
Histoplasma capsulatum [30] = experiment: Antifungal activity against Histoplasma capsulatum Darling isolate 1098 at 20 ug/ml after 1 week (reference value: 12 mm); conditions: Darling isolate 1098, 168 h, read-out: DIZ
Histoplasma capsulatum [31] = experiment: Antifungal activity against Histoplasma capsulatum Darling isolate 1098 at 60 ug/ml after 3 weeks (reference value: 28 mm); conditions: Darling isolate 1098, 504 h, read-out: DIZ
Histoplasma capsulatum [32] = experiment: Antifungal activity against Histoplasma capsulatum Darling isolate 1098 at 20 ug/ml after 3 weeks (reference value: 28 mm); conditions: Darling isolate 1098, 504 h, read-out: DIZ

With `CS[C@@]1(C)CC[C@@H]2CCCCN2C1O` (some centres not stated) the zone of inhibition at 10 µg/mL (Blastomyces dermatitidis [1]) was 33 mm, the zone of inhibition at 80 µg/mL (Blastomyces dermatitidis [2]) was 40 mm and the zone of inhibition at 60 µg/mL (Blastomyces dermatitidis [3]) was 40 mm. For the same compound, the zone of inhibition at 20 µg/mL (Blastomyces dermatitidis [4]) was 40 mm, the zone of inhibition at 10 µg/mL (Histoplasma capsulatum [5]) was 11 mm and the zone of inhibition at 60 µg/mL (Histoplasma capsulatum [6]) was 19 mm. It also gave a zone of inhibition at 40 µg/mL (Histoplasma capsulatum [7]) of 21 mm, a zone of inhibition at 20 µg/mL (Histoplasma capsulatum [8]) of 20 mm and a zone of inhibition at 100 µg/mL (Histoplasma capsulatum [9]) of 26 mm. It also gave a zone of inhibition at 40 µg/mL (Histoplasma capsulatum [10]) of 28 mm, a zone of inhibition at 20 µg/mL (Histoplasma capsulatum [11]) of 26 mm and a zone of inhibition at 20 µg/mL (Blastomyces dermatitidis [12]) of 15 mm. It also gave a zone of inhibition at 10 µg/mL (Blastomyces dermatitidis [13]) of 16 mm, a zone of inhibition at 100 µg/mL (Blastomyces dermatitidis [14]) of 25 mm and a zone of inhibition at 60 µg/mL (Blastomyces dermatitidis [15]) of 25 mm. It also gave a zone of inhibition at 20 µg/mL (Blastomyces dermatitidis [16]) of 26 mm, a zone of inhibition at 10 µg/mL (Blastomyces dermatitidis [17]) of 28 mm and a zone of inhibition at 20 µg/mL (Blastomyces dermatitidis [18]) of 35 mm. It also gave a zone of inhibition at 100 µg/mL (Blastomyces dermatitidis [19]) of 16 mm, a zone of inhibition at 60 µg/mL (Blastomyces dermatitidis [20]) of 20 mm and a zone of inhibition at 40 µg/mL (Blastomyces dermatitidis [21]) of 20 mm. For the same compound, the zone of inhibition at 20 µg/mL (Blastomyces dermatitidis [22]) was 21 mm, the zone of inhibition at 100 µg/mL (Blastomyces dermatitidis [23]) was 31 mm and the zone of inhibition at 80 µg/mL (Blastomyces dermatitidis [24]) was 29 mm. It also gave a zone of inhibition at 60 µg/mL (Blastomyces dermatitidis [25]) of 31 mm, a zone of inhibition at 40 µg/mL (Blastomyces dermatitidis [26]) of 33 mm and a zone of inhibition at 20 µg/mL (Blastomyces dermatitidis [27]) of 34 mm. The zone of inhibition at 80 µg/mL (Histoplasma capsulatum [28]) was 9 mm, the zone of inhibition at 40 µg/mL (Histoplasma capsulatum [29]) was 9 mm and the zone of inhibition at 20 µg/mL (Histoplasma capsulatum [30]) was 10 mm. It also gave a zone of inhibition at 60 µg/mL (Histoplasma capsulatum [31]) of 30 mm and a zone of inhibition at 20 µg/mL (Histoplasma capsulatum [32]) of 31 mm.
